Results: ChEMBL document CHEMBL4665872, “Rational design of cell-permeable cyclic peptides containing a d-Pro-l-Pro motif” (Bioorg Med Chem, 2020)
Where a SMILES comes first, the peptide text is derived from it. Side-chain parts run from the residue outwards. [ ]: non-standard residue; d: D form. The star is where a group is joined. X1 = NC(=O)[C@H](CCCCNC(=O)c1ccc2c(c1)C(=O)OC21c2ccc3cc(O)ccc3c2Oc2c1ccc1cc(O)ccc21)N*; 2Nal = N[C@@H](Cc1ccc2ccccc2c1)C(=O)O; AEEA = NCCOCCOCC(=O)O

Assay: Drug uptake in human HeLa cells assessed as cytosolic entry efficiency measured as fluorescence at 5 uM incubated for 2 hrs by flow cytometry relative to CPP9 (100%)
Format: ADME, cell-based
Summary of the method: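 HeLa cells seeded 24 h earlier, given 5 μM naphthofluorescein-labelled peptide in DMEM with 1% or 10% FBS, 37 °C, 2 h. Cells DPBS-washed, trypsinized, flow cytometry with 633-nm excitation, APC channel, 10,000 live-cell events gated. Signal read as cytosolic entry because NF is non-fluorescent in acidic compartments; mean ± SD of three independent experiments, relative to CPP9 (100%).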

| RFU [%] | Structure (SMILES) |
| --- | --- |
| 94 | C[C@@H]1NC(=O)[C@H](CCC(=O)NCCOCCOCC(=O)N[C@@H](CCCCNC(=O)c2ccc3c(c2)C(=O)OC32c3ccc4cc(O)ccc4c3Oc3c2ccc2cc(O)ccc32)C(N)=O)NC(=O)[C@H](Cc2ccccc2)NC(=O)[C@H](CCCNC(=N)N)NC(=O)[C@H](CCCNC(=N)N)NC(=O)[C@@H]2CCCN2C(=O)[C@H]2CCCN2C(=O)[C@@H](CCCNC(=N)N)NC(=O)[C@H](Cc2ccc3ccccc3c2)NC(=O)[C@H](Cc2ccccc2)NC1=O |
| 46 | C[C@@H]1NC(=O)[C@H](Cc2ccc3ccccc3c2)NC(=O)[C@H](Cc2ccccc2)NC(=O)[C@H](C)NC(=O)[C@H](CCC(=O)NCCOCCOCC(=O)N[C@@H](CCCCNC(=O)c2ccc3c(c2)C(=O)OC32c3ccc4cc(O)ccc4c3Oc3c2ccc2cc(O)ccc32)C(N)=O)NC(=O)[C@H](Cc2ccccc2)NC(=O)[C@H](CCCNC(=N)N)NC(=O)[C@H](CCCNC(=N)N)NC(=O)[C@@H]2CCCN2C(=O)[C@H](C)NC1=O (cyclo([2Nal]AAPRRFE([AEEA-X1])AF)) |
| 22 | C[C@@H]1NC(=O)[C@H](C)NC(=O)[C@H](Cc2ccccc2)NC(=O)[C@H](CCCNC(=N)N)NC(=O)[C@H](CCCNC(=N)N)NC(=O)[C@@H]2CCCN2C(=O)[C@H]2CCCN2C(=O)[C@H](CCCNC(=N)N)NC(=O)[C@H](Cc2ccc3ccccc3c2)NC(=O)[C@H](Cc2ccccc2)NC(=O)[C@H](C)NC(=O)[C@H](C)NC(=O)[C@H](CCC(=O)NCCOCCOCC(=O)N[C@@H](CCCCNC(=O)c2ccc3c(c2)C(=O)OC32c3ccc4cc(O)ccc4c3Oc3c2ccc2cc(O)ccc32)C(N)=O)NC(=O)[C@H](C)NC1=O |
| 21 | C[C@@H]1NC(=O)[C@H](C)NC(=O)[C@H](CCCNC(=N)N)NC(=O)[C@H](CCCNC(=N)N)NC(=O)[C@H](CCCNC(=N)N)NC(=O)[C@@H]2CCCN2C(=O)[C@H]2CCCN2C(=O)[C@H](CCCNC(=N)N)NC(=O)[C@H](Cc2ccc3ccccc3c2)NC(=O)[C@H](Cc2ccccc2)NC(=O)[C@H](C)NC(=O)[C@H](C)NC(=O)[C@H](CCC(=O)NCCOCCOCC(=O)N[C@@H](CCCCNC(=O)c2ccc3c(c2)C(=O)OC32c3ccc4cc(O)ccc4c3Oc3c2ccc2cc(O)ccc32)C(N)=O)NC(=O)[C@H](C)NC1=O |
| 5.7 | C[C@@H]1NC(=O)[C@H](C)NC(=O)[C@H](Cc2ccc3ccccc3c2)NC(=O)[C@H](CCCNC(=N)N)NC(=O)[C@H](CCCNC(=N)N)NC(=O)[C@@H]2CCCN2C(=O)[C@H]2CCCN2C(=O)[C@H](CCCNC(=N)N)NC(=O)[C@H](CCCNC(=N)N)NC(=O)[C@H](Cc2ccccc2)NC(=O)[C@H](C)NC(=O)[C@H](C)NC(=O)[C@H](CCC(=O)NCCOCCOCC(=O)N[C@@H](CCCCNC(=O)c2ccc3c(c2)C(=O)OC32c3ccc4cc(O)ccc4c3Oc3c2ccc2cc(O)ccc32)C(N)=O)NC(=O)[C@H](C)NC1=O |
| 34 | C[C@@H]1NC(=O)[C@H](CCCNC(=N)N)NC(=O)[C@H](CCC(=O)NCCOCCOCC(=O)N[C@@H](CCCCNC(=O)c2ccc3c(c2)C(=O)OC32c3ccc4cc(O)ccc4c3Oc3c2ccc2cc(O)ccc32)C(N)=O)NC(=O)[C@H](CCCNC(=N)N)NC(=O)[C@H](C)NC(=O)[C@H](CCCNC(=N)N)NC(=O)[C@H](Cc2ccccc2)NC(=O)[C@H](CCCNC(=N)N)NC(=O)[C@H](CCCNC(=N)N)NC(=O)[C@@H]2CCCN2C(=O)[C@H]2CCCN2C(=O)[C@@H](CCCNC(=N)N)NC(=O)[C@H](Cc2ccc3ccccc3c2)NC(=O)[C@H](Cc2ccccc2)NC1=O |

More lines, now with the values behind:

| Structure (SMILES) | RFU [%] |
| --- | --- |
| C[C@@H]1NC(=O)[C@H](C)NC(=O)[C@H](Cc2ccccc2)NC(=O)[C@H](CCCNC(=N)N)NC(=O)[C@H](CCCNC(=N)N)NC(=O)[C@H](C)NC(=O)[C@H](C)NC(=O)[C@@H](CCCNC(=N)N)NC(=O)[C@H](Cc2ccc3ccccc3c2)NC(=O)[C@H](Cc2ccccc2)NC(=O)[C@H](C)NC(=O)[C@H](C)NC(=O)[C@H](CCC(=O)NCCOCCOCC(=O)N[C@@H](CCCCNC(=O)c2ccc3c(c2)C(=O)OC32c3ccc4cc(O)ccc4c3Oc3c2ccc2cc(O)ccc32)C(N)=O)NC(=O)[C@H](C)NC1=O | 4.1 |
| C[C@@H]1NC(=O)[C@H](CC(=O)O)NC(=O)[C@H](CCC(=O)NCCOCCOCC(=O)N[C@@H](CCCCNC(=O)c2ccc3c(c2)C(=O)OC32c3ccc4cc(O)ccc4c3Oc3c2ccc2cc(O)ccc32)C(N)=O)NC(=O)[C@H](CC(=O)O)NC(=O)[C@H](C)NC(=O)[C@H](CC(=O)O)NC(=O)[C@H](Cc2ccccc2)NC(=O)[C@H](CCCNC(=N)N)NC(=O)[C@H](CCCNC(=N)N)NC(=O)[C@@H]2CCCN2C(=O)[C@H]2CCCN2C(=O)[C@@H](CCCNC(=N)N)NC(=O)[C@H](Cc2ccc3ccccc3c2)NC(=O)[C@H](Cc2ccccc2)NC1=O | 14 |
| C[C@@H]1NC(=O)[C@H](C)NC(=O)[C@H](Cc2ccccc2)NC(=O)[C@@H](CCCNC(=N)N)NC(=O)[C@H](CCCNC(=N)N)NC(=O)[C@@H]2CCCN2C(=O)[C@H]2CCCN2C(=O)[C@H](CCCNC(=N)N)NC(=O)[C@H](Cc2ccc3ccccc3c2)NC(=O)[C@H](Cc2ccccc2)NC(=O)[C@H](C)NC(=O)[C@H](C)NC(=O)[C@H](CCC(=O)NCCOCCOCC(=O)N[C@@H](CCCCNC(=O)c2ccc3c(c2)C(=O)OC32c3ccc4cc(O)ccc4c3Oc3c2ccc2cc(O)ccc32)C(N)=O)NC(=O)[C@H](C)NC1=O | 37 |
| C[C@@H]1NC(=O)[C@H](C)NC(=O)[C@H](CCCNC(=N)N)NC(=O)[C@H](CCCNC(=N)N)NC(=O)[C@H](CCCNC(=N)N)NC(=O)[C@@H]2CCCN2C(=O)[C@H]2CCCN2C(=O)[C@H](Cc2ccccc2)NC(=O)[C@H](Cc2ccc3ccccc3c2)NC(=O)[C@H](Cc2ccccc2)NC(=O)[C@H](C)NC(=O)[C@H](C)NC(=O)[C@H](CCC(=O)NCCOCCOCC(=O)N[C@@H](CCCCNC(=O)c2ccc3c(c2)C(=O)OC32c3ccc4cc(O)ccc4c3Oc3c2ccc2cc(O)ccc32)C(N)=O)NC(=O)[C@H](C)NC1=O | 8.3 |
| N=C(N)NCCC[C@@H]1NC(=O)[C@H](Cc2ccc3ccccc3c2)NC(=O)[C@@H](Cc2ccccc2)NC(=O)[C@H](CCC(=O)NCCOCCOCC(=O)N[C@@H](CCCCNC(=O)c2ccc3c(c2)C(=O)OC32c3ccc4cc(O)ccc4c3Oc3c2ccc2cc(O)ccc32)C(N)=O)NC(=O)[C@@H](CCCNC(=N)N)NC(=O)[C@H](CCCNC(=N)N)NC(=O)[C@@H](CCCNC(=N)N)NC1=O | 100 |
| C[C@@H]1NC(=O)[C@H](C)NC(=O)[C@H](Cc2ccccc2)NC(=O)[C@H](CCCNC(=N)N)NC(=O)[C@H](CCCNC(=N)N)NC(=O)[C@@H]2CCCN2C(=O)[C@H]2CCCN2C(=O)[C@@H](CCCNC(=N)N)NC(=O)[C@H](Cc2ccc3ccccc3c2)NC(=O)[C@H](Cc2ccccc2)NC(=O)[C@H](C)NC(=O)[C@H](C)NC(=O)[C@H](CCC(=O)NCCOCCOCC(=O)N[C@@H](CCCCNC(=O)c2ccc3c(c2)C(=O)OC32c3ccc4cc(O)ccc4c3Oc3c2ccc2cc(O)ccc32)C(N)=O)NC(=O)[C@H](C)NC1=O | 33 |
| C[C@@H]1NC(=O)[C@H](CO)NC(=O)[C@H](C)NC(=O)[C@H](CO)NC(=O)[C@H](Cc2ccccc2)NC(=O)[C@H](CCCNC(=N)N)NC(=O)[C@H](CCCNC(=N)N)NC(=O)[C@@H]2CCCN2C(=O)[C@H]2CCCN2C(=O)[C@@H](CCCNC(=N)N)NC(=O)[C@H](Cc2ccc3ccccc3c2)NC(=O)[C@H](Cc2ccccc2)NC(=O)[C@H](CO)NC(=O)[C@H](C)NC(=O)[C@H](CO)NC(=O)[C@H](CCC(=O)NCCOCCOCC(=O)N[C@@H](CCCCNC(=O)c2ccc3c(c2)C(=O)OC32c3ccc4cc(O)ccc4c3Oc3c2ccc2cc(O)ccc32)C(N)=O)NC1=O | 84 |
| C[C@@H]1NC(=O)[C@H](C)NC(=O)[C@H](Cc2ccccc2)NC(=O)[C@H](CCCNC(=N)N)NC(=O)[C@@H](CCCNC(=N)N)NC(=O)[C@@H]2CCCN2C(=O)[C@H]2CCCN2C(=O)[C@H](CCCNC(=N)N)NC(=O)[C@H](Cc2ccc3ccccc3c2)NC(=O)[C@H](Cc2ccccc2)NC(=O)[C@H](C)NC(=O)[C@H](C)NC(=O)[C@H](CCC(=O)NCCOCCOCC(=O)N[C@@H](CCCCNC(=O)c2ccc3c(c2)C(=O)OC32c3ccc4cc(O)ccc4c3Oc3c2ccc2cc(O)ccc32)C(N)=O)NC(=O)[C@H](C)NC1=O | 32 |
| C[C@@H]1NC(=O)[C@H](C)NC(=O)[C@H](Cc2ccccc2)NC(=O)[C@H](CCCNC(=N)N)NC(=O)[C@H](CCCNC(=N)N)NC(=O)[C@@H]2CCCN2C(=O)[C@H]2CCCN2C(=O)[C@H](CCCNC(=N)N)NC(=O)[C@@H](Cc2ccc3ccccc3c2)NC(=O)[C@H](Cc2ccccc2)NC(=O)[C@H](C)NC(=O)[C@H](C)NC(=O)[C@H](CCC(=O)NCCOCCOCC(=O)N[C@@H](CCCCNC(=O)c2ccc3c(c2)C(=O)OC32c3ccc4cc(O)ccc4c3Oc3c2ccc2cc(O)ccc32)C(N)=O)NC(=O)[C@H](C)NC1=O | 51 |
| C[C@@H]1NC(=O)[C@H](Cc2ccccc2)NC(=O)[C@H](CCCNC(=N)N)NC(=O)[C@H](CCCNC(=N)N)NC(=O)[C@@H]2CCCN2C(=O)[C@H]2CCCN2C(=O)[C@@H](CCCNC(=N)N)NC(=O)[C@H](Cc2ccc3ccccc3c2)NC(=O)[C@H](Cc2ccccc2)NC(=O)[C@H](CCC(=O)NCCOCCOCC(=O)N[C@@H](CCCCNC(=O)c2ccc3c(c2)C(=O)OC32c3ccc4cc(O)ccc4c3Oc3c2ccc2cc(O)ccc32)C(N)=O)NC1=O | 8 |
